Entries after “also recorded” stand apart in the source; their conditions may differ. No end group written: not given here.

Test [1] addresses T1, Med15 ABD1 (Saccharomyces cerevisiae, UniProt P19659).
T1 sequence (P19659 158-238 limits assumed): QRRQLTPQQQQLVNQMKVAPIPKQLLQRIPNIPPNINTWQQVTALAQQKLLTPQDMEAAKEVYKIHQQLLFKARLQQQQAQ
Conditions: ITC; 20 mM KH2PO4 (pH 7.5), 200 mM KCl; cAD; ref Brzovic et al., 2011; cited from earlier work.

For test [2], the target named is T2, Med15 ABD2 (Saccharomyces cerevisiae, UniProt P19659).
T2 sequence (P19659 277-368): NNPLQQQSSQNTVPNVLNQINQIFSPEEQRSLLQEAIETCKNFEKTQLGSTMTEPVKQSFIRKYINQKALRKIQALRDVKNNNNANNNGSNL
Briefly: ITC binding, Med15 ABD2. Conditions: 20 mM KH2PO4 (pH 7.5), 200 mM KCl, nAD 0.111 mM vs ABD2 1.60 mM, ABD2 0.224 mM vs cAD 2.35 mM, not measurable due to weak binding or low heats of binding. The arrangement: species or system S. cerevisiae.

The target in test [3] is T1, Med15 ABD1. Briefly: NMR competition: unlabeled cAD added to 15N-tAD + ABD1. It is filed as binding, S. cerevisiae. As to conditions: (1H,15N)-HSQC.
Test [4] concerns the target T1, Med15 ABD1. Conditions: ref Brzovic et al., 2011; cited from earlier work.
Test [5] has as its target T2, Med15 ABD2. Kind of test: Fluorescence polarization binding, Med15 ABD2. Set-up: species or system S. cerevisiae. The gist of the method: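 Gcn4 AD peptides (nAD, cAD, tAD) labelled with Oregon Green 488 were titrated with Med15 ABD2, giving 15 concentrations spanning 0–250 μM for tAD. Proteins were size-exclusion purified into 20 mM KH2PO4 (pH 7.5), 200 mM KCl. Polarization was measured on a Beacon 2000. Kd was fitted with a one-site total binding model including a nonspecific term and background.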

The next test has as its target T3, Med15 ABD3 (Saccharomyces cerevisiae, UniProt P19659).
T3 sequence (P19659 484-651): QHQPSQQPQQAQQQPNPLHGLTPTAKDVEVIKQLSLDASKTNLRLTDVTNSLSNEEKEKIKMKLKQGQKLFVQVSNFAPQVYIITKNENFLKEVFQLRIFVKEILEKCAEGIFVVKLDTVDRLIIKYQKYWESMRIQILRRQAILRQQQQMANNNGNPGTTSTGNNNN
Kind of test: ITC binding, Med15 ABD3. The arrangement: species or system S. cerevisiae. As to conditions: 20 mM KH2PO4 (pH 7.5), 200 mM KCl, nAD 0.111 mM vs ABD3 1.12 mM, ABD3 0.236 mM vs cAD 2.35 mM, single binding site model. The method in brief:
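ITC was run on a MicroCal ITC200 in 20 mM KH2PO4 (pH 7.5), 200 mM KCl. In one run, Gcn4 nAD in the cell (0.111 mM) was titrated with Med15 ABD3 from the syringe (1.12 mM). In the other, ABD3 in the cell (0.236 mM) was titrated with Gcn4 cAD (2.35 mM). Data were fitted with a single binding site model.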

The next test deals with T4, Med15 KIX (Saccharomyces cerevisiae, UniProt P19659).
T4 sequence (P19659 6-91): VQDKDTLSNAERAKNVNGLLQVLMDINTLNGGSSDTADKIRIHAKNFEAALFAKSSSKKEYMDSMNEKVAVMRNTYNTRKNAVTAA
Conditions: FP; Oregon Green 488-labeled Gcn4 peptide; ref Herbig et al., 2010; cited from earlier work.

Turning to “STDSTPMFEYENLEDNSKEWTSLFDNDIPVTTDD [cAD]”, the ΔS at Med15 ABD1 [1] is 4.58 cal/mol/deg. Besides, the Kd result on Med15 ABD2 [2] was “unable to measure”; at Med15 ABD3, “unable to measure”; at Med15 KIX it was “neither nAD nor cAD showed detectable KIX binding; also recorded: unable to measure”. Further, the “competition with 15N-tAD for ABD1” value on Med15 ABD1 [3] is “cAD can compete off both cAD and nAD residues”. For the same sequence, at Med15 ABD1 [4], the “helical structure upon ABD1 binding, residues 117–125” value is listed as “adopt helical structure”. For the same sequence, at Med15 ABD2 [5], the “weaker binding (cAD to ABD2) than the other pairwise interactions” value is listed as ~ 10 fold. The “affinity for ABD2 (in words)” value at Med15 ABD2 [5] (compared with nAD or tAD) is reported as “substantially weaker affinity”.

Source of the values: PMC5908246 (Cell reports, 2018).
